# Test results: ChEMBL document CHEMBL3593175, “Bicyclic [3.3.0]-Octahydrocyclopenta[c]pyrrolo Antagonists of Retinol Binding Protein 4: Potential Treatment of Atrophic Age-Related Macular Degeneration and Stargardt Disease” (J Med Chem, 2015); call rule not given here
# What was measured:
# [1] = biological target: T1, Retinol-binding protein 4 (Homo sapiens, UniProt P02753); experiment: Displacement of [3H]-retinol from RBP4 (unknown origin) by scintillation proximity assay
# [2] = biological target: T1, Retinol-binding protein 4; experiment: Inhibition of retinol-induced interaction of bacterially expressed MBP-tagged RBP4 (unknown origin) with Eu3+ cryptate labeled TTR by HTRF assay
# [3] = Metabolic stability in human liver microsomes assessed as compound remaining at 10 uM after 30 mins; format: ADME; settings: read-out: Stability
# [4] = Metabolic stability in rat liver microsomes assessed as compound remaining at 10 uM after 30 mins; format: ADME; settings: read-out: Stability
# Liver microsome [5] = experiment: Intrinsic clearance in human liver microsomes; format: ADME
# Liver microsome [6] = experiment: Intrinsic clearance in rat liver microsomes; format: ADME
# Liver = experiment: Intrinsic clearance in mouse liver microsomes; format: ADME
# [7] = Intrinsic clearance in cynomolgus monkey liver microsomes; format: ADME, Macaca fascicularis
# Cytochrome P450 2C9 = Cytochrome P450 2C9 (Homo sapiens, UniProt P11712); experiment: Inhibition of CYP2C9 (unknown origin)
# Cytochrome P450 2C19 = Cytochrome P450 2C19 (Homo sapiens, UniProt P33261); experiment: Inhibition of CYP2C19 (unknown origin); format: ADME
# Cytochrome P450 2D6 = Cytochrome P450 2D6 (Homo sapiens, UniProt P10635); experiment: Inhibition of CYP2D6 (unknown origin); format: ADME
# Cytochrome P450 3A4 = Cytochrome P450 3A4 (Homo sapiens, UniProt P08684); experiment: Inhibition of CYP3A4 (unknown origin); format: ADME
# [8] = biological target: Voltage-gated inwardly rectifying potassium channel KCNH2 (Homo sapiens, UniProt Q12809); experiment: Inhibition of human ERG expressed in HEK293 cells by patch clamp assay; format: cell-based
# Plasma [9] = experiment: Protein binding in rat plasma; format: ADME, cell-free
# MDCK [10] = experiment: Apparent permeability across apical to basolateral side in MDCK cells expressing MDR1; format: ADME, cell-based, Canis lupus familiaris; settings: dog
# MDCK [11] = experiment: Apparent permeability across basolateral to apical side in MDCK cells expressing MDR1; format: ADME, cell-based, Canis lupus familiaris; settings: dog
# [12] = biological target: T2, Nuclear receptor subfamily 1 group I member 2 (Homo sapiens, UniProt O75469); experiment: Activation of human PXR; format: ADME
# T2 sequence (O75469 whole entry): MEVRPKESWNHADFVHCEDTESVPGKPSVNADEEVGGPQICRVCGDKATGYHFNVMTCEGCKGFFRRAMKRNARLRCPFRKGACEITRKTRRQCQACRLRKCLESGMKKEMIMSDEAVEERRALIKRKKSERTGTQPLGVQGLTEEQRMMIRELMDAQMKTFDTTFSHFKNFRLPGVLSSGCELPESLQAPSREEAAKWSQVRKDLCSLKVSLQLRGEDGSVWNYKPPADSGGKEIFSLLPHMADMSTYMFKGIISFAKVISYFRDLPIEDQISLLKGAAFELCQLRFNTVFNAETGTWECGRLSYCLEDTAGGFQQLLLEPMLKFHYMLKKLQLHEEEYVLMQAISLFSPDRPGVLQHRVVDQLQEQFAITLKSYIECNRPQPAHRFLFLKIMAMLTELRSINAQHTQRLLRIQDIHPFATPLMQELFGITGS
# [13] = Kinetic solubility in phosphate buffered saline at pH 7.4; format: physicochemical; settings: buffer
# Plasma [14] = experiment: Initial plasma concentration in Sprague-Dawley rat at 2 mg/kg, iv by HPLC/MS/MS method; format: ADME, organism-based; settings: in vivo
# Procedure, shortened: (§1)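 Male Sprague Dawley rats, 3 per group, single dose: 2.0 mg/kg IV tail vein (0.4 mg/mL, 5 mL/kg; 3% DMA/45% PEG300/12% ethanol/40% sterile water) or 5.0 mg/kg oral gavage (0.5 mg/mL, 10 mL/kg; 2% Tween 80 in 0.9% saline). Plasma sampled pre-dose to 48 h, assayed by HPLC/MS/MS. Non-compartmental analysis; AUC by log/linear (IV) or linear up/log down trapezoidal (PO).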
# Rattus norvegicus [15] = experiment: Plasma clearance in Sprague-Dawley rat at 2 mg/kg, iv by HPLC/MS/MS method; format: ADME, organism-based; settings: in vivo; procedure, shortened: as §1
# Rattus norvegicus [16] = experiment: Apparent terminal half life in Sprague-Dawley rat at 2 mg/kg, iv by HPLC/MS/MS method; format: ADME, organism-based; settings: in vivo; procedure, shortened: as §1
# Rattus norvegicus [17] = experiment: Volume of distribution at steady state in Sprague-Dawley rat at 2 mg/kg, iv by HPLC/MS/MS method; format: ADME, organism-based; settings: in vivo; procedure, shortened: as §1
# Rattus norvegicus [18] = experiment: AUClast in Sprague-Dawley rat at 2 mg/kg, iv by HPLC/MS/MS method; format: ADME, organism-based; parameters: dose 2 mg/kg, time 0 - last, route intravenous; settings: in vivo; procedure, shortened: as §1
# Rattus norvegicus [19] = experiment: AUC (0 to infinity) in Sprague-Dawley rat at 2 mg/kg, iv by HPLC/MS/MS method; format: ADME, organism-based; parameters: dose 2 mg/kg, route intravenous, time infinity; settings: in vivo; procedure, shortened: as §1
# Rattus norvegicus [20] = experiment: Cmax in Sprague-Dawley rat at 5 mg/kg, po by HPLC/MS/MS method; format: ADME, organism-based; parameters: dose 5 mg/kg, route oral; settings: in vivo; procedure, shortened: as §1
# Rattus norvegicus [21] = experiment: Tmax in Sprague-Dawley rat at 5 mg/kg, po by HPLC/MS/MS method; format: ADME, organism-based; settings: in vivo; procedure, shortened: as §1
# Rattus norvegicus [22] = experiment: Apparent terminal half life in Sprague-Dawley rat at 5 mg/kg, po by HPLC/MS/MS method; format: ADME, organism-based; settings: in vivo; procedure, shortened: as §1
# Rattus norvegicus [23] = experiment: AUClast in Sprague-Dawley rat at 5 mg/kg, po by HPLC/MS/MS method; format: ADME, organism-based; parameters: dose 5 mg/kg, time 0 - last, route oral; settings: in vivo; procedure, shortened: as §1
# Rattus norvegicus [24] = experiment: AUC (0 to infinity) in Sprague-Dawley rat at 5 mg/kg, po by HPLC/MS/MS method; format: ADME, organism-based; parameters: dose 5 mg/kg, time infinity, route oral; settings: in vivo; procedure, shortened: as §1
# Rattus norvegicus [25] = experiment: Oral bioavailability in Sprague-Dawley rat at 5 mg/kg by HPLC/MS/MS method; format: ADME, organism-based; settings: in vivo; procedure, shortened: as §1
# [26] = Plasma concentration in Sprague-Dawley rat at 5 mg/kg, po measured at 48 hrs post dose on day 1 by HPLC/MS/MS method; format: ADME, organism-based
# Procedure, shortened: (§2)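 Male Sprague Dawley rats (n=3) were given one 5 mg/kg oral gavage dose (1.0 mg/mL) on Day 1 in 2% Tween 80 in 0.9% saline. Plasma was sampled pre-dose and at 0.25–48 h and measured by HPLC/MS/MS. Non-compartmental analysis: Cmax and Tmax taken directly from the data; half-life from terminal regression over at least three non-zero points after Tmax.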
# [27] = Plasma concentration in Sprague-Dawley rat at 5 mg/kg, po qd administered for 7 days measured at 4 hrs post dose on day 7 by HPLC/MS/MS method; format: ADME, organism-based
# Procedure, shortened: (§3)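 Male Sprague Dawley rats (n=3) were dosed orally by gavage at 5 mg/kg (1.0 mg/mL) once daily on Days 1–7, with a vehicle group run in parallel. Plasma was taken pre-dose on Days 1–6, then pre-dose and at 0.25–48 h on Day 7, and analysed by HPLC/MS/MS. Non-compartmental PK; terminal half-life needed at least three non-zero points after Tmax.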
# [28] = Plasma concentration in Sprague-Dawley rat at 5 mg/kg, po qd administered for 7 days measured at 48 hrs post dose on day 7 by HPLC/MS/MS method; format: ADME, organism-based; procedure, shortened: as §3
# [29] = Plasma concentration in Sprague-Dawley rat at 5 mg/kg, po qd administered for 7 days measured on day 7 prior to administration of last dose by HPLC/MS/MS method; format: ADME, organism-based; procedure, shortened: as §3
# Rattus norvegicus [30] = experiment: Cmax in Sprague-Dawley rat at 5 mg/kg, po measured on day 1 by HPLC/MS/MS method; format: ADME, organism-based; parameters: dose 5 mg/kg, route oral; settings: in vivo; procedure, shortened: as §2
# Rattus norvegicus [31] = experiment: Tmax in Sprague-Dawley rat at 5 mg/kg, po measured on day 1 by HPLC/MS/MS method; format: ADME, organism-based; settings: in vivo; procedure, shortened: as §2
# Rattus norvegicus [32] = experiment: Elimination half life in Sprague-Dawley rat at 5 mg/kg, po measured on day 1 by HPLC/MS/MS method; format: ADME, organism-based; settings: in vivo; procedure, shortened: as §2
# Rattus norvegicus [33] = experiment: AUClast in Sprague-Dawley rat at 5 mg/kg, po measured on day 1 by HPLC/MS/MS method; format: ADME, organism-based; parameters: dose 5 mg/kg, time 0 - last, route oral; settings: in vivo; procedure, shortened: as §2
# Rattus norvegicus [34] = experiment: Cmax in Sprague-Dawley rat at 5 mg/kg, po qd administered for 7 days measured on day 7 post last dose by HPLC/MS/MS method; format: ADME, organism-based; parameters: dose 5 mg/kg, route oral; settings: in vivo, 168 h; procedure, shortened: as §3
# Rattus norvegicus [35] = experiment: Tmax in Sprague-Dawley rat at 5 mg/kg, po qd administered for 7 days measured on day 7 post last dose by HPLC/MS/MS method; format: ADME, organism-based; settings: in vivo, 168 h; procedure, shortened: as §3
# Rattus norvegicus [36] = experiment: Elimination half life in Sprague-Dawley rat at 5 mg/kg, po qd administered for 7 days measured on day 7 post last dose by HPLC/MS/MS method; format: ADME, organism-based; settings: in vivo, 168 h; procedure, shortened: as §3
# Rattus norvegicus [37] = experiment: AUClast in Sprague-Dawley rat at 5 mg/kg, po qd administered for 7 days measured on day 7 post last dose by HPLC/MS/MS method; format: ADME, organism-based; parameters: dose 5 mg/kg, route oral, time 0 - last; settings: in vivo, 168 h; procedure, shortened: as §3
# Rattus norvegicus [38] = experiment: Decrease in RBP4 level in Sprague-Dawley rat plasma at 5 mg/kg, po relative to vehicle-treated control; format: functional; parameters: scale not given: the % may be the effect or the level left
# Procedure, shortened: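 Male Sprague-Dawley rats were dosed by oral gavage at 10 mL/kg, with 2% Tween 80 in 0.9% saline as vehicle, […]. A vehicle-dosed group served as control. Whole blood was clotted for 30 min at room temperature, then centrifuged at 2000g for 15 min at 4°C to give serum. Serum RBP4 was measured by dual ELISA.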
# Rattus norvegicus [39] = experiment: Decrease in RBP4 level in Sprague-Dawley rat plasma at 5 mg/kg, po qd administered for 7 days measured on day 7 post last dose relative to vehicle-treated control; format: functional; parameters: scale not given: the % may be the effect or the level left
# Procedure, shortened: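 Male Sprague Dawley rats received 5 mg/kg or vehicle by oral gavage once daily for 7 days, 3 per group. Whole blood clotted 30 min at room temperature, then was centrifuged at 2000g for 15 min at 4°C. Serum RBP4 was measured by dual ELISA kit per the manufacturer's instructions.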
# Chain of Cytochrome P450 2C9 (P11712 whole entry): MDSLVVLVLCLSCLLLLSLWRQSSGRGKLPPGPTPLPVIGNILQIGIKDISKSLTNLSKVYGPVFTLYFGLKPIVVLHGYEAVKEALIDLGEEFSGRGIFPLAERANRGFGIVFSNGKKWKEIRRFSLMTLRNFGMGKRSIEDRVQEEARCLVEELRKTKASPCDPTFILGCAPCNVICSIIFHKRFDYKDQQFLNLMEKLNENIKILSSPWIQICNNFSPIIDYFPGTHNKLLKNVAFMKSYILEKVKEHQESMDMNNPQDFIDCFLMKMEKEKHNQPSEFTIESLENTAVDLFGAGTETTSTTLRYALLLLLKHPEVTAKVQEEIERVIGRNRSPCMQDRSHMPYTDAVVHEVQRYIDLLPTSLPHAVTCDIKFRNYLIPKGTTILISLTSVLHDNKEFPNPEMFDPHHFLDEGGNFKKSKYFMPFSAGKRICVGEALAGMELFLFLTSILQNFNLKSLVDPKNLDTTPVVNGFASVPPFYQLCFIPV
# Chain of Cytochrome P450 3A4 (P08684 whole entry): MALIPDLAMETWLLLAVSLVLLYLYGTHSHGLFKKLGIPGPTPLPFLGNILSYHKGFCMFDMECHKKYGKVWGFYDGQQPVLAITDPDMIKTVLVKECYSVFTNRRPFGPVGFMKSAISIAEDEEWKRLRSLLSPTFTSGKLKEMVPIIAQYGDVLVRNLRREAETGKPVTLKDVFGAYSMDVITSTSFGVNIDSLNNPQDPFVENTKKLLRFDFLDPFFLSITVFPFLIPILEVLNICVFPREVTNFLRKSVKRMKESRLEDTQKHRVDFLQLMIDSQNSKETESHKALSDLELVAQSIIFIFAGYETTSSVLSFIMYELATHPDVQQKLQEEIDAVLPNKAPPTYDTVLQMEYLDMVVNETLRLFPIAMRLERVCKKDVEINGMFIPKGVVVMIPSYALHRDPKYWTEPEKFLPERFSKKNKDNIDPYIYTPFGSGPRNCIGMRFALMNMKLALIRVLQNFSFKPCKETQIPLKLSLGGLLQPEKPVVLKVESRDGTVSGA
# Chain of Voltage-gated inwardly rectifying potassium channel KCNH2 (Q12809 whole entry): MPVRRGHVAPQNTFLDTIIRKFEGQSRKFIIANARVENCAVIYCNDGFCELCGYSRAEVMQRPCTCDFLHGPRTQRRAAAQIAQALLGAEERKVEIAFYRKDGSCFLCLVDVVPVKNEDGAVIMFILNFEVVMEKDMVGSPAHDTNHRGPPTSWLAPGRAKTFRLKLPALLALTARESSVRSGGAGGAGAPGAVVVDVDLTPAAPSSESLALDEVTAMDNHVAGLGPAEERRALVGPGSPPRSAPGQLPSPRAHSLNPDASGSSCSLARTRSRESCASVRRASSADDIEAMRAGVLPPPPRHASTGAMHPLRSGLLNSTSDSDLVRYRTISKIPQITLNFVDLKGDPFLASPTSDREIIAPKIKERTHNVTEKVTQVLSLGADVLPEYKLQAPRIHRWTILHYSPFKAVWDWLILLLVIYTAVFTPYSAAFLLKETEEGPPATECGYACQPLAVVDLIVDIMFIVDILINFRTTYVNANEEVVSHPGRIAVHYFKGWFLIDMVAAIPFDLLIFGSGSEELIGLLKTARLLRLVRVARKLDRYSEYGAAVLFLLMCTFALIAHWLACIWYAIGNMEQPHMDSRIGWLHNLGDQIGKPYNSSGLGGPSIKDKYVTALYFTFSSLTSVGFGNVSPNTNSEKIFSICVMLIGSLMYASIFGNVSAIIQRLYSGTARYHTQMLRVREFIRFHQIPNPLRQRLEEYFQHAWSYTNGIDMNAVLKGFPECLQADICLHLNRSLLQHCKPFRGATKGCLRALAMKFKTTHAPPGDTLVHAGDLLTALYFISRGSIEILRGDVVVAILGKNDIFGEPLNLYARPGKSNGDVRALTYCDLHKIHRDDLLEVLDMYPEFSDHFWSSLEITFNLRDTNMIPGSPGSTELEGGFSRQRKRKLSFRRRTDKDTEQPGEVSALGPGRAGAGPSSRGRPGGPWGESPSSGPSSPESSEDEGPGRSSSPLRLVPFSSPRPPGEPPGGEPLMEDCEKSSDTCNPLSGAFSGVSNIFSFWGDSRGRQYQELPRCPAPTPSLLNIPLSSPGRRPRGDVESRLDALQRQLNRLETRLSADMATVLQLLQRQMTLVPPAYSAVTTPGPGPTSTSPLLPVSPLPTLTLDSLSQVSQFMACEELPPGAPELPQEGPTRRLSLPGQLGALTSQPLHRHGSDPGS
# Chain of Cytochrome P450 2C19 (P33261 whole entry): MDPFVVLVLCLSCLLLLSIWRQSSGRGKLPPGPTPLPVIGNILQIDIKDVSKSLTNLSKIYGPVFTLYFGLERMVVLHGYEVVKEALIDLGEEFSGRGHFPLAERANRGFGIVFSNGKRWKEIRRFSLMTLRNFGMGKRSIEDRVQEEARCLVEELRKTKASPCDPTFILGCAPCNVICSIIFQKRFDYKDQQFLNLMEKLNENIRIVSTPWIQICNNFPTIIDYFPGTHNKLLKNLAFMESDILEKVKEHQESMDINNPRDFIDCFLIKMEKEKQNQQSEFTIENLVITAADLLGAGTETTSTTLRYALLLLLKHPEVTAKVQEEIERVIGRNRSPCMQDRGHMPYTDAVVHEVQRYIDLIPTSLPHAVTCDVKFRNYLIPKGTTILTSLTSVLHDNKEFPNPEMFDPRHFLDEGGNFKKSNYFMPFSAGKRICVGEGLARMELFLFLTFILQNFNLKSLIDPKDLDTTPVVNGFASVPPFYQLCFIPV
# Chain of Cytochrome P450 2D6 (P10635 whole entry): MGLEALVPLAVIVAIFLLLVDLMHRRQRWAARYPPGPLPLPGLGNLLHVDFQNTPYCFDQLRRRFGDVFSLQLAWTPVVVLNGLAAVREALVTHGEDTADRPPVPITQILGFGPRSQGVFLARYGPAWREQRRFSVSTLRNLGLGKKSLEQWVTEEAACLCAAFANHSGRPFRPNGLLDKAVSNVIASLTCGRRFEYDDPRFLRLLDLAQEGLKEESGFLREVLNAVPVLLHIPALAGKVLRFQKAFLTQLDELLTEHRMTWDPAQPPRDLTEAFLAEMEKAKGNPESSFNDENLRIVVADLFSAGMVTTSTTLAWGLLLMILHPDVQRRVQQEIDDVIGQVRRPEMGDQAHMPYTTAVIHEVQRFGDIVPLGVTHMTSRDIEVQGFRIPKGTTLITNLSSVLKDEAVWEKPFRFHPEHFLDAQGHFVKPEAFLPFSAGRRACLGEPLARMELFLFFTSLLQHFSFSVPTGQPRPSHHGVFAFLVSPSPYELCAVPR
compound,measurement,setting,value
Cc1cc(C(N)=O)nc(N2C[C@H]3C[C@@H](c4ccccc4C(F)(F)F)C[C@H]3C2)n1,IC50,[1],3.3 nM
same,IC50,[2],248 nM
Cc1cc(C(=O)O)nc(N2C[C@H]3C[C@@H](c4ccccc4C(F)(F)F)C[C@H]3C2)n1,"remaining at 0.5 h, 10 µM",[3],94%
same,"remaining at 0.5 h, 10 µM",[4],93%
same,CLH,Liver microsome [5],< 0.7 microL/ml/min
same,CLH,Liver microsome [6],< 0.7 microL/ml/min
same,CLH,Liver,< 0.7 microL/ml/min
same,CLH,[7],0.7 microL/ml/min
same,IC50,Cytochrome P450 2C9,> 34000 nM
same,IC50,Cytochrome P450 2C19,> 34000 nM
same,IC50,Cytochrome P450 2D6,> 34000 nM
same,IC50,Cytochrome P450 3A4,> 34000 nM
same,IC50,[8],> 30000 nM
same,PPB,Plasma [9],99.4%
same,Papp,MDCK [10],74.7 ×10⁻⁶ cm/s
same,Papp,MDCK [11],82.2 ×10⁻⁶ cm/s
same,Activity,[12],Not Active
same,Kinetic_solubility,[13],> 100 µM
same,C0,Plasma [14],58.6 µM
same,CL,Rattus norvegicus [15],5.06 mL/h/kg
same,betat1/2(app),Rattus norvegicus [16],22 h
same,Vdss,Rattus norvegicus [17],0.156 L/kg
same,AUClast,Rattus norvegicus [18],795 µM·h
same,AUC,Rattus norvegicus [19],1017 µM·h
same,Cmax,Rattus norvegicus [20],62.2 µM
same,Tmax,Rattus norvegicus [21],2.67 h
same,betat1/2(app),Rattus norvegicus [22],38.8 h
same,AUClast,Rattus norvegicus [23],2011 µM·h
same,AUC,Rattus norvegicus [24],3636 µM·h
same,F,Rattus norvegicus [25],143%
same,concentration at 48 h,[26],20 µM
same,concentration at 4 h,[27],179 µM
same,concentration at 48 h,[28],97.1 µM
same,concentration at 168 h,[29],148 µM
same,Cmax,Rattus norvegicus [30],66.5 µM
same,Tmax,Rattus norvegicus [31],2.75 h
same,beta t1/2,Rattus norvegicus [32],31.9 h
same,AUClast,Rattus norvegicus [33],1695 µM·h
same,Cmax,Rattus norvegicus [34],183 µM
same,Tmax,Rattus norvegicus [35],2.17 h
same,beta t1/2,Rattus norvegicus [36],49.4 h
same,AUClast,Rattus norvegicus [37],6380 ng·h/mL
same,Activity,Rattus norvegicus [38],85%
same,Activity,Rattus norvegicus [39],95%
Cc1cc(C(=O)O)nc(N2C[C@H]3C[C@@H](c4cccnc4C(F)(F)F)C[C@H]3C2)n1,IC50,[1],31.1 nM
same,IC50,[2],719 nM
